# Measured values as given in ChEMBL document CHEMBL1144782, “Isoindolo[2,1-a]quinoxaline derivatives, novel potent antitumor agents with dual inhibition of tubulin polymerization and topoisomerase I” (2008).
# Values joined by “and” are separate entries in the source; they are usually repeats but may differ in a detail not shown here. Equal entries are not always repeated.
# Legend:
# Format in all cases: functional
# EKVX = assay: Antitumor activity against human EKVX cells; conditions: read-out: pTGI (converted)
# Procedure, shortened: (§1)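 Run by the NCI in its in vitro disease-oriented screen of about 60 human tumour cell lines. For each line it reports pGI50 (50% net growth inhibition), pTGI (total growth inhibition) and pLC50 (50% net cell death), each as –log molar concentration. Where an effect was not reached within the tested range, the highest tested concentration was used.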
# ACHN = assay: Antitumor activity against human ACHN cells; procedure, shortened: as §1
# MCF7 [1] = assay: Growth inhibition of human multidrug-resistant MCF7 cells after 72 hrs by MTT assay; conditions: MCF7, 72 h
# Procedure, shortened: (§2)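 Growth inhibition by MTT after 72 h incubation. Resistant sublines: LoVoDoxo and MCF-7 MDR were kept in 0.1 µg/mL doxorubicin; CEMVbl-100 was selected against vinblastine. GI50 given as mean ± SEM of three independent experiments. Resistance index is resistant-line GI50 over parental GI50.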
# BT-549 = assay: Antitumor activity against human BT549 cells; procedure, shortened: as §1
# RPMI-8226 = assay: Antitumor activity against human RPMI8226 cells; procedure, shortened: as §1
# DU-145 = assay: Antitumor activity against human DU145 cells; procedure, shortened: as §1
# HCT-15 = assay: Antitumor activity against human HCT15 cells; procedure, shortened: as §1
# SK-MEL-28 = assay: Antitumor activity against human SKMEL28 cells; procedure, shortened: as §1
# MCF7 [2] = assay: Resistance index, Ratio of GI50 for human multidrug-resistant MCF7 cells to GI50 for human MCF7 cells; procedure, shortened: as §2
# Hs-578T = assay: Antitumor activity against human HS578T cells; procedure, shortened: as §1
# CCRF-CEM = assay: Growth inhibition of human CEM cells after 72 hrs by MTT assay; procedure, shortened: as §2
# NCI-H460 [3] = assay: Antitumor activity against human NCI-H460 cells; procedure, shortened: as §1
# U-251 = assay: Antitumor activity against human U251 cells
# Procedure, shortened: (§3)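 NCI 60-cell-line screen. Parameters were GI50 (50% net growth inhibition), TGI and LC50, each reported as –log molar concentration. Where an effect was not reached within the tested range, the highest tested concentration was used in the calculation.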
# HOP-62 = assay: Antitumor activity against human HOP62 cells; procedure, shortened: as §1
# NCI-H460 [4] = assay: Cell viability against human NCI-H460 cells at 10 uM
# SF-295 = assay: Antitumor activity against human SF295 cells; procedure, shortened: as §1
# OVCAR-3 = assay: Antitumor activity against human OVCAR-3 cells; procedure, shortened: as §1
# UACC-257 = assay: Antitumor activity against human UACC257 cells; procedure, shortened: as §3
# 786-0 = assay: Antitumor activity against human 786-0 cells; procedure, shortened: as §1
# OVCAR-8 = assay: Antitumor activity against human OVCAR8 cells; procedure, shortened: as §1
# MOLT-4 = assay: Antitumor activity against human MOLT4 cells; procedure, shortened: as §1
# HT-29 = assay: Antitumor activity against human HT29 cells; procedure, shortened: as §1
# [5] = read-out: Log LC50 (the source's name) (converted)
smiles,measurement,setting,value
Cc1cccc2c1[nH]c(=O)c1c3ccccc3cn21,TGI,EKVX,44.7 µM
same,GI50,ACHN,4.07 µM
same,LC50 (50% net cell kill),ACHN,> 100 µM
same,TGI,ACHN; read-out: pTGI (converted),22.4 µM
same,GI50,MCF7 [1],8.1 µM
same,GI50,BT-549,12 µM
same,LC50 (50% net cell kill),BT-549,> 100 µM
same,TGI,BT-549; read-out: pTGI (converted),58.9 µM
same,GI50,RPMI-8226,2 µM
same,CC50,RPMI-8226; [5],60.3 µM
same,TGI,RPMI-8226; read-out: pTGI (converted),7.08 µM
same,GI50,DU-145,5.25 µM and 17.4 µM
same,CC50,"DU-145; Homo sapiens, DU-145, read-out: Log LC50 (the source's name) (converted)",41.7 µM
same,GI50,HCT-15,5.25 µM
same,CC50,HCT-15; [5],> 100 µM
same,TGI,HCT-15; read-out: pTGI (converted),31.6 µM
same,GI50,SK-MEL-28,6.92 µM
same,CC50,SK-MEL-28; [5],> 100 µM
same,TGI,SK-MEL-28; read-out: pTGI (converted),> 100 µM
same,RatioGI50,MCF7 [2],2.2
same,GI50,Hs-578T,21.9 µM
same,CC50,Hs-578T; [5],> 100 µM
same,TGI,Hs-578T; read-out: pTGI (converted),64.6 µM
same,GI50,CCRF-CEM,2.9 µM
same,GI50,NCI-H460 [3],1.91 µM
same,CC50,NCI-H460 [3]; [5],31.6 µM
same,TGI,NCI-H460 [3]; read-out: pTGI (converted),10 µM
same,GI50,U-251,6.61 µM
same,CC50,U-251; [5],45.7 µM
same,TGI,U-251; read-out: pTGI (converted),19.5 µM
same,GI50,HOP-62,3.55 µM
same,LC50 (50% net cell death),HOP-62,51.3 µM
same,TGI,HOP-62; read-out: pTGI (converted),15.1 µM
same,Activity,NCI-H460 [4],2%
same,GI50,SF-295,2.63 µM
same,CC50,SF-295; [5],> 100 µM
same,TGI,SF-295; read-out: pTGI (converted),25.1 µM
same,GI50,OVCAR-3,4.79 µM
same,LC50 (50% net cell death),OVCAR-3,> 100 µM
same,TGI,OVCAR-3; read-out: pTGI (converted),28.2 µM
same,GI50,UACC-257,16.6 µM
same,LC50,UACC-257,> 100 µM
same,TGI,UACC-257; read-out: pTGI (converted),93.3 µM
same,GI50,786-0,5.89 µM
same,CC50,786-0; [5],> 100 µM
same,TGI,786-0; read-out: pTGI (converted),32.4 µM
same,GI50,OVCAR-8,3.55 µM
same,LC50 (50% net cell death),OVCAR-8,> 100 µM
same,TGI,OVCAR-8; read-out: pTGI (converted),> 100 µM
same,GI50,MOLT-4,1.82 µM
same,LC50,MOLT-4,20.9 µM
same,TGI,MOLT-4; read-out: pTGI (converted),5.62 µM
same,GI50,HT-29,2.19 µM
same,LC50,HT-29,36.3 µM
same,TGI,HT-29; read-out: pTGI (converted),13.2 µM
